Measured values pooled from the literature.
Lines come from different studies, so protocols differ.
Target: Dual specificity protein kinase CLK2 (CLK2, Homo sapiens, UniProt P49760)

C#Cc1cc(-c2cc(Nc3nc(N[C@@H](C)c4ccc(F)cn4)ncc3Cl)n[nH]2)ccc1C=O
inhibition (enzyme activity; inhibitor; 0.2 µM): 47.4%

CC(C)S(=O)(=O)c1ccc2nccc(Nc3ccc4sc(C5CCCC5)nc4c3)c2c1
activity vs control (enzyme activity; inhibitor; 1 µM): 105%

C=CC(=O)N1CCC[C@@H](n2nc(-c3ccc(Oc4ccccc4)cc3)c3c(N)ncnc32)C1
inhibition (enzyme activity; inhibitor; 1 µM): 2%

Cc1ccc(NC(=O)c2ccnc(C(F)(F)F)c2)cc1-c1cc(OCCO)nc(N2CCOCC2)c1
remaining binding (binding; 1 µM): 100%

CO[C@@H]1[C@H](N(C)C(=O)c2ccccc2)C[C@H]2O[C@]1(C)n1c3ccccc3c3c4c(c5c6ccccc6n2c5c31)C(=O)NC4
inhibition (enzyme activity; inhibitor; 1 µM): 54%

C[C@H]1CC[C@H](n2c3cnccc3c3cnc(Nc4ccc5c(n4)CCN(C(=O)CO)C5)nc32)CC1
remaining signal (cell-free assay; 1 µM): 1%

C1=C/COCc2cc(ccc2OCCN2CCCC2)Nc2nccc(n2)-c2cccc(c2)COC/1
remaining binding (binding; 0.1 µM): 47%

Cc1cc(O)c(-c2ccc([C@@H](C)CN(C)C)cc2)c2c1[nH]c(=O)c1sccc12
inhibition (enzyme activity; inhibitor; 0.1 µM): 8.32%

CCCCC(=O)Nc1ccc(-c2ccc3ncn(CCC)c(=O)c3c2)cn1
remaining binding (binding; competition with immobilised ligand; 0.5 µM): 100%
